# CXCR6 block = CXCR6 receptor inhibitors, primary screen, cell-based, beta-arrestin, luminescence, CHO-K1 PathHunter, 1536-well | hit rate 0.36% among 360,000 | C-X-C chemokine receptor type 6 (Homo sapiens), O00574 | inhibition, % at 20 µM; in the data active = inhibition above about 34%, passing the limit was not always enough;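 note: antagonist mode with CXCL16 agonist at 10 nM final; 0% = 10 nM CXCL16 with DMSO and 100% = unstimulated wells without agonist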
# APJ ag = agonists of human apelin receptor APJ, primary screen, CHO-K1 cells, PathHunter beta-arrestin, luminescence | P35414 | activation, % at 20 µM | hit rate 0.11% among 330,000 | 0% DMSO wells, 100% apelin;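 active = activation more than six SD over the plate average, tested at 20 µM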;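 note: 0% = DMSO alone and 100% = apelin-13 at 10 nM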
#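 Material: CHO-K1 APJ beta-arrestin complementation cell line; Input: cell density 1000 per well; Incubation: compound stimulation 90 min at 25 °C, detection 60 min; Signal: luminescence from split beta-galactosidase complementation, Galacton Star/Emerald II substrate; Controls: DMSO-only wells as negative, 10 nM Apelin-13 as positive control.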
# APJ antagonist = antagonists of human apelin receptor APJ, primary screen, CHO-K1 cells, beta-arrestin complementation, luminescence | P35414 | inhibition, % at 20 µM | hit rate 0.32% among 330,000 | AID 2521, 2010;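 active = inhibition above about 40% at 20 µM, limit read from the data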;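 note: cells challenged with 10 nM apelin-13 agonist together with compound; plate controls were apelin-13 plus DMSO wells for no effect and DMSO wells lacking apelin-13 for full effect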
# EBI2 antag = EBI2 receptor antagonists, beta-arrestin recruitment, primary screen, cell-based, luminescence, 7a,25-OHC stimulation, uHTS. G-protein coupled receptor 183 (Homo sapiens), P32249. hit rate 0.81% among 360,000. inhibition, % at 5 µM. 7a,25-OHC stimulated; in the data active = inhibition above about 38%;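 note: enzyme fragment complementation signal reports receptor beta-arrestin coupling in cells; 0% = agonist plus DMSO wells and 100% = wells without agonist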
# Target sequence (P32249 whole entry, looked up, the tested form may be a part): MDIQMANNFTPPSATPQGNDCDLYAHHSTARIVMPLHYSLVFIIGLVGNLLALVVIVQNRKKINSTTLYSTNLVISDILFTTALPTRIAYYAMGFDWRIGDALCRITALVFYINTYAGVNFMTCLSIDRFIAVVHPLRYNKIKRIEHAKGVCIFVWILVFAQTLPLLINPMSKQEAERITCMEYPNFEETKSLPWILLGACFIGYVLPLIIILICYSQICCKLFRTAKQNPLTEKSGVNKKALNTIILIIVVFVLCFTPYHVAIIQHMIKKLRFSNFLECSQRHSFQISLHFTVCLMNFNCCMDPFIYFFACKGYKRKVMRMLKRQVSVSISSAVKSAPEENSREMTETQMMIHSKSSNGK
# CCR6 antag = CCR6 receptor antagonists, primary screen, cell-based, CHO-K1, luminescence, beta-arrestin, uHTS; C-C chemokine receptor type 6 (Homo sapiens), P51684; CHO-K1 CCR6 PathHunter beta-arrestin, CCL20-stimulated; inhibition, % at 20 µM; hit rate 0.49% among 340,000;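 active = compounds whose inhibition of the agonist-driven luminescence signal at 20 µM reaches about 50%, limit read from the data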;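 note: cells stimulated with CCL20 at 14 nM final; plate controls were DMSO with CCL20 for no effect and DMSO without agonist for full effect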
# EBI2 antag conf = EBI2 antagonist hit retest, beta-arrestin, confirmation, cell-based, single concentration, luminescence, 7a,25-OHC stimulation; inhibition, % at 5 µM; 7a,25-OHC antagonism; shares compounds with EBI2 antag; hit rate 29% among 2,400; AID 651997, 2013;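 active = inhibition of at least 50%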
# EBI2 ag = EBI2 agonist activity of antagonist hits, confirmation, counter-screen for EBI2 antagonist project, cell-based, single concentration, agonist mode, luminescence; shares compounds with EBI2 antag; EBI2-expressing cells, 60 min; 0% vehicle, 100% 7α,25-dihydroxycholesterol control; 2,400 tested, under 10 active; activation, % at 5 µM;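 active = activation of at least 50%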
# bGal cs = E. coli beta-galactosidase enzyme inhibition, confirmation, counter-screen for EBI2 antagonist project, biochemical, luminescence, single concentration; shares compounds with EBI2 antag; purified beta-galactosidase, luminescent Galacton Star, 15 min; inhibition, % at 5 µM; hit rate 1% among 2,400;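 active = replicate-average signal at least 3 plate SD below neutral wells, shown as high inhibition, flagging enzyme-inhibiting false positives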;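 note: 0% = DMSO wells with enzyme and 100% = wells lacking enzyme; higher means stronger loss of beta-gal luminescence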
# Starred values were filed as active, the others as inactive; . = not tested or not shown. The list is not random: actives were taken first. Their share in the collection is about 1.5%.
SMILES,CXCR6 block,APJ ag,APJ antagonist,EBI2 antag,CCR6 antag,EBI2 antag conf,EBI2 ag,bGal cs
Cc1ccc(C(=O)N2CCN(c3ccccn3)CC2)cc1,-8,-6,-12,0,4,.,.,.
O=C(Nc1cccc(S(=O)(=O)N2CCCCCC2)c1)C1CCN(C(=O)c2ccc(Cl)cc2)CC1,-10,-2,11,52*,20,30,-1,7
COc1ccc(-c2nc(N)nc(C(F)(F)F)c2-c2ccccc2OC)c(O)c1,1,2,0,8,-6,.,.,.
O=C(COC(=O)/C=C/c1ccccc1)NC(=O)NCc1ccccc1,17,-1,-2,9,20,.,.,.
CN(C)C(=O)COC(=O)c1cccc(CN2C(=O)c3ccccc3C2=O)c1,6,-2,-4,10,17,.,.,.
COc1ccc([C@H]2CC(=O)C=C(c3cc(F)ccc3OC)C2)cc1,5,-5,11,19,17,.,.,.
FC(F)(F)c1cccc(NC(=S)NNC(=S)Nc2ccc(Cl)cc2)c1,.,-2,0,.,.,.,.,.
CC1(c2cccs2)CC(c2cccs2)=C(C#N)C(=O)N1 (configuration not stated),0,3,-6,85*,0,64*,2,6
COCCNC(=S)N(C)[C@H]1C[C@H]2c3cc(-c4ccccc4)ccc3CCN2C(=O)[C@H]1[C@H](C)O,-1,.,.,1,.,.,.,.
COC(=O)Cc1ccc(NC(=O)c2ccc3c(c2)C(=O)N(CC2CCCO2)C3=O)cc1 (configuration not stated),-3,19,-12,13,11,.,.,.
Cc1cc2nc(-c3ccc(SCc4ccccc4C#N)nc3)[nH]c2cc1C,6,4,-18,50*,8,37,-1,9
O=C(CSc1ccc(Cl)cc1)Nc1ccccc1N1CCN(C(=O)c2ccc(Cl)cc2)CC1,9,0,-1,43*,11,14,0,5
COc1cc(C(=O)N2CCN(C(=O)c3cc(-c4ccccc4)n[nH]3)CC2)cc(OC)c1OC,-1,1,5,42,13,.,.,.
CC(C)CNc1ncnc2c1ncn2[C@H]1CN(Cc2ccc(-c3ccccc3)cc2)C[C@@H](CO)O1,-5,.,.,-5,.,.,.,.
Cc1ccc(/C=C/C(=O)NCc2cccs2)cc1,-4,2,-2,53*,12,44,2,1
COc1ccc(OCC(=O)N(C)Cc2ccccc2)cc1,5,-3,-2,63*,12,56*,0,-7
C=C1C(=O)[C@]23C[C@H]1CC[C@H]2[C@]1(C)[C@@H](OC(C)=O)CC[C@@](C)(C(=O)OC)[C@H]1C[C@@H]3OC(C)=O,27,.,.,39,.,.,.,.
Clc1ccc(-c2cnc(Oc3ccccc3)nc2)cc1,-6,-5,19,73*,14,46,3,4
COc1cc(/C=C/C(=O)c2ccc(Cl)s2)cc(OC)c1O,37,-2,31,45*,48,33,-2,4
CC1CCN(C2=NC(=O)/C(=C/c3cn(-c4ccccc4)nc3-c3cccc(S(=O)(=O)N(C)C)c3)S2)CC1,21,-3,31,48*,14,40,-1,-14
Cc1c(C(=O)N2CCN(C(=O)c3ccccc3)CC2)oc2ccc(F)cc12,-1,-6,-6,51*,10,9,0,-10
